# Most compounds without a hit are left out; they make up all but 4.7% or so of the library.
# Jurkat NFkB inh: inhibitors of induced NF-kB luciferase reporter, primary screen, TCR NF-kB activation inhibitor project, cell-based, luminescence, uHTS. Jurkat, PMA/ionomycin-induced NF-kB luciferase reporter. inhibition, % at 4 µM. 330,000 compounds, 0.53% hits; in the data active = inhibition above about 50%
# IMP-1 inh: IMP-1 metallo-beta-lactamase inhibitors, primary screen, biochemical, epi-absorbance readout, Pseudomonas aeruginosa enzyme; metallo-beta-lactamase IMP-1 (Pseudomonas aeruginosa); purified IMP-1, nitrocefin hydrolysis, epi-absorbance fluorescence; inhibition, % at 5.6 µM; 290,000 compounds, 0.45% hits; AID 1556, 2009;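 active = inhibition above the mean plus 3 SD of all compounds in the same screening run, cut at about 4.5% in these data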;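 note: 0% = IMP-1 with DMSO and 100% = DMSO wells lacking enzyme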
#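 Material – recombinant IMP-1 enzyme, purified · Amount – IMP-1 0.2 nM before substrate addition · Medium – HEPES buffer pH 7.1 with ZnSO4 and Brij 35 · Timing – 25 °C, 15 min preincubation, 25 min reaction · Measured by – plate fluorescence quenching by hydrolysis product, ex 480/em 530 nm · Read-out – percent enzyme inhibition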
# 697 NFkB inh: inhibitors of PMA/ionomycin-induced NF-kB reporter, 697 cells, primary screen, B-cell NF-kB inhibitor project, cell-based, luminescence, uHTS | 697 B-cell NF-kB luciferase reporter, 16 h | inhibition, % at 4 µM | 330,000 compounds, 0.33% hits; in the data active = inhibition above about 35%
# Mdm2 MdmX PPI: inhibitors of human Mdm2-MdmX association, primary screen, cell-based, luminescence, split luciferase, SaOS-2, uHTS; 330,000 compounds, 3% hits; inhibition, % at 8 µM; SaOS-2 split-luciferase Mdm2/MdmX complementation; Protein Mdm4 (Homo sapiens) + E3 ubiquitin-protein ligase Mdm2 (Homo sapiens), …;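 active = inhibition of at least 50% at 8 µM in the primary screen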
# Target sequence (O15151 whole entry, looked up): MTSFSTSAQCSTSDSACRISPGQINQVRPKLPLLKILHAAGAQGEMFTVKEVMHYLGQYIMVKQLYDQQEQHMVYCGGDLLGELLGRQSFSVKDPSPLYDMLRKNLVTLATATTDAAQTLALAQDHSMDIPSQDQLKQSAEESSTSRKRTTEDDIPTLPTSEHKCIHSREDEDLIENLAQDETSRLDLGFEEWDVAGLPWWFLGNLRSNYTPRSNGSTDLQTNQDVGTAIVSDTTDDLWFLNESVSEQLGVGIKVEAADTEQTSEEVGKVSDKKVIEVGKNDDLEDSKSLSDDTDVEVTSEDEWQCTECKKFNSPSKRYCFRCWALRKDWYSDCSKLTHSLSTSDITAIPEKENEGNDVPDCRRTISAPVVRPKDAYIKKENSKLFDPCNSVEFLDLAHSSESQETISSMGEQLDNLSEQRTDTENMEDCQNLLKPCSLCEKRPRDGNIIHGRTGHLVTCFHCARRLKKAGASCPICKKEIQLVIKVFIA
# Target sequence (Q00987 whole entry, looked up): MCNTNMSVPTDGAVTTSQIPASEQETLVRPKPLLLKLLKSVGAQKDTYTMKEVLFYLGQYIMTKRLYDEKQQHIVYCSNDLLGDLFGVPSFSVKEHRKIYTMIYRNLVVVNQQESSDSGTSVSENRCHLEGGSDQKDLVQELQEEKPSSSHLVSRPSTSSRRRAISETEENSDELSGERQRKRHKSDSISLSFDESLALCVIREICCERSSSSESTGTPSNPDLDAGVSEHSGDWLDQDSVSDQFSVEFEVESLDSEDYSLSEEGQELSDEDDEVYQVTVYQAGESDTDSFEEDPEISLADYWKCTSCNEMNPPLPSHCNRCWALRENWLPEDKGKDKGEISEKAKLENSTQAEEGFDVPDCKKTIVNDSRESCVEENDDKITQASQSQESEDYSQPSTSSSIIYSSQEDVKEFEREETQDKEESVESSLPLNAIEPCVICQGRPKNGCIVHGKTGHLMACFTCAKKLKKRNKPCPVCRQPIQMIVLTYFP
# aSyn 5UTR inh: MLPCN primary screen, SNCA 5' untranslated region. alpha-synuclein 5'UTR reporter, inhibitor activity. inhibition, % (tested at 7.5 µM). 300,000 compounds, 0.82% hits. AID 1813, 2009; in the data active = inhibition above about 60%;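 note: H4 neuroglioblastoma cells stably carrying SNCA 5'UTR luciferase fusion; 0% = DMSO wells and 100% = positive control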
# VIM-2 inh: VIM-2 metallo-beta-lactamase inhibitors, primary screen, biochemical, epi-absorbance readout, Pseudomonas aeruginosa enzyme | purified VIM-2, nitrocefin hydrolysis, epi-absorbance fluorescence | inhibition, % at 5.6 µM | 290,000 compounds, 0.89% hits | AID 1527, 2009;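 active = inhibition above the mean of all tested compounds plus 3 SD, cutoff set per screening run, cut at about 7.5% in these data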;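 note: red hydrolysis product quenches plate fluorescence so inhibitors raise well fluorescence; 0% = enzyme with DMSO and 100% = DMSO without enzyme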
# Mdm2-MdmX conf: Mdm2-MdmX complex disruptors, retested hits, confirmation, luminescence, single concentration. shares compounds with Mdm2 MdmX PPI. Mdm2-MdmX binding, luminescent assay. inhibition, % at 8 µM. 10,000 compounds, 55% hits; in the data active = inhibition above about 40%
# FLuc counter: full-length luciferase signal inhibition, confirmation, counter-screen for Mdm2/MdmX interaction inhibitor project, cell-based, single concentration, SaOS-2; inhibition, % at 8 µM; SaOS-2 full-length luciferase counterscreen, luminescence; 6,200 compounds, 77% hits; AID 504607, 2011; shares compounds with Mdm2 MdmX PPI;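 active = mean inhibition at 8 µM reaching about 37%, which flags the compound as non-specific, limit read from the data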;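 note: p53-null SaOS-2 cells with luciferase driven by a doxycycline-inducible promoter; compound on cells about two nights before reading with doxycycline added after day one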
# * hit, by the source's call; . = no result shown.
SMILES,Jurkat NFkB inh,IMP-1 inh,697 NFkB inh,Mdm2 MdmX PPI,aSyn 5UTR inh,VIM-2 inh,Mdm2-MdmX conf,others
Cc1ccc(S(=O)(=O)n2nc(-n3c(C)ccc3C)c3c(F)cccc32)c2ccccc12,16,-3,8,50*,1,-3,3,
COc1ccc(OCCNc2cc(N3CCCCC3)ccc2[N+](=O)[O-])cc1,-26,-2,-15,15,8,-1,.,
COc1ccc(C(=O)Nc2ccccc2C(=O)NCCN2CCOCC2)cc1OC,-11,-1,9,28,9,-2,.,
COc1ccc(CN2CCNC(=O)C2CC(=O)NCCc2nc(C)c(C)s2)cc1C (configuration not stated),1,3,-3,19,-16,-5,.,
COc1ccc(N2C(=O)CC(Sc3nc4ccccc4s3)C2=O)cc1 (configuration not stated),-17,0,-12,26,-22,1,.,
C=CC[C@@H](CC(=O)N(CCO)Cc1ccccc1)C(=O)N[C@H](COC(=O)[C@@H](CC=C)CC(=O)OC(C)(C)C)Cc1c[nH]c2ccccc12,8,.,-11,27,.,.,.,
Cn1nnnc1Sc1ncnc2scc(-c3ccccc3Br)c12,-40,.,-31,70*,.,.,67*,FLuc counter=25
Cc1ccc2c(c1)N(C)/C(=C/c1cccc[n+]1CCO)S2,33,-1,-17,9,-9,0,.,
CSc1c(CC(=O)Nc2ccccc2C(F)(F)F)n(Cc2ccccc2)c2ccccc12,7,-3,11,74*,6,-3,40,FLuc counter=107*
CCOc1ccccc1C(=O)N/N=C/c1coc2ccc(C)cc2c1=O,9,10*,8,79*,.,-3,29,
Oc1cccc(-n2nnnc2SCc2ccccc2F)c1,6,-2,1,-15,-2,-2,.,
CCCCc1c(O)nc(SCC(=O)O)[nH]c1=O,-14,-1,12,-11,-8,-2,.,
Cc1cc(C)c2nc(SCC(=O)Nc3cc(C)on3)c(C#N)cc2c1,-26,-2,18,58*,-40,-3,8,
CC(C)(C)c1ccc(Cn2c(=N)n(CC(O)c3ccco3)c3ccccc32)cc1 (configuration not stated),18,-2,-13,98*,101*,-3,84*,FLuc counter=40*
CC1(C)C[C@H](O)[C@]2(CO)[C@H](O)C[C@]3(C)C(=CCC4[C@@]5(C)CC[C@H](O)C(C)(C)C5CC[C@]43C)[C@@H]2C1 (some centres not stated),13,.,1,100*,.,.,28,
CC1(c2nnc(-c3cccc(Cl)c3)o2)CC(c2cccc([N+](=O)[O-])c2)=NO1 (configuration not stated),-12,-3,2,-11,10,-3,.,
CCOC(=O)c1c(C)[nH]c(C(=O)OCC(=O)N2CCc3ccccc32)c1C,-29,1,-32,70*,-8,2,-10,
COc1cc(OC)c(OC)cc1/C=N/Nc1nc2ccccc2[nH]1,-17,-5,-7,24,-2,-3,.,
CCN(CC)CCNC(=O)CCc1c(C)nc2c(c(C)nn2-c2ccc(C)cc2)c1C,15,-2,-17,61*,6,4,32,
CN(C)CCCNC(=O)c1ccc(-c2nc(-c3ccc(Cl)cc3)cs2)cc1,-4,-3,-164,87*,118*,0,94*,FLuc counter=28
COc1ccc(C(CCNCc2ccc(F)cc2)c2ccc(F)cc2)cc1 (configuration not stated),0,-1,7,76*,-4,0,34,FLuc counter=90*
Oc1ccc(CN2CCN(Cc3ccccc3)CC2)c2cccnc12,-4,-2,1,27,-10,-1,.,
COc1ccc(-c2c(-c3ccc(OC)nc3)c3ccccc3n2C)cc1,-2,.,0,17,.,.,.,
COc1ccc(-c2[nH]ncc2-c2ccc3c(c2)OCCO3)c(O)c1,17,-3,13,84*,36,-3,90*,FLuc counter=52*
CCCCn1c(=N)n(CC(O)COc2ccc(C)cc2)c2ccccc21 (configuration not stated),12,1,-25,58*,1,-1,31,
SMILES,Jurkat NFkB inh,IMP-1 inh,697 NFkB inh,Mdm2 MdmX PPI,aSyn 5UTR inh,VIM-2 inh,Mdm2-MdmX conf,others
C[C@@H]1C[C@@H]2OC(=O)[C@]3(C)[C@H]2[C@@H](OC3(C)O)[C@]2(C)C(=O)C=C[C@H]12 (some centres not stated),10,.,-46,-30,-23,.,.,
Clc1nc2c(-c3ccccc3)nnn2c2ccccc12,-11,-4,-1,100*,8,-2,55*,FLuc counter=51*
O=C(Nc1nnc2n1CCS2)c1ccc(Br)o1,-3,-2,-9,-7,10,-4,.,
COc1ccc(/C=N/n2cnc3c([nH]c4ccc(F)cc43)c2=O)cc1CN1CCCC1,-10,-2,10,100*,17,2,57*,FLuc counter=51*
CCOc1ncccc1C(=O)OCc1c(F)cccc1Cl,3,1,1,10,6,2,.,
COc1ccc(NC(=S)Nc2cccc3cnccc23)cc1,14,-4,-56,15,-72,-2,.,
Cn1c(Cc2ccccc2)nnc1SCC(=O)c1ccc(Br)s1,2,-3,5,7,-2,-4,.,
Cc1ccc(S(=O)(=O)CC(=O)N(CCCN2CCOCC2)c2nc3c(F)cccc3s2)cc1,-48,.,-1,2,-44,.,.,
C[C@]12c3[nH]c4cc(-c5ccco5)ccc4c3CCN1C(=O)[C@@H](CC(=O)NCc1cccc(C(F)(F)F)c1)C[C@@H]2C(=O)N1CCOCC1,.,.,1,37,.,.,.,
O=[N+]([O-])c1cc(Cl)c(O)c2ncccc12,24,-6,0,51*,-7,0,54*,FLuc counter=56*
COc1cc(OC)c2c(-c3cccc(-c4ccc(OC(F)(F)F)cc4)c3)cc(=O)oc2c1,.,.,4,18,.,.,.,
CC(C)(C)C(=O)O/N=C(\N)c1ccc(Oc2cc(Cl)cc(Cl)c2)c([N+](=O)[O-])c1,-10,-2,1,60*,-11,-4,8,
CCOc1cccc(-c2nnc3sc(-c4cccs4)nn23)c1,-23,-2,-47,5,-5,-1,.,
O=C(CN1CCOCC1)n1c2ccccc2c2ccccc21,4,-1,-2,17,7,-6,.,

# Bioassay records from PubChem BioAssay.
